Measurements from ChEMBL document CHEMBL1140794, “Discovery of 3-aryl-3-methyl-1H-quinoline-2,4-diones as a new class of selective 5-HT6 receptor antagonists” (Bioorg Med Chem Lett, 2008).
Each block holds one compound with its values, some of them ahead of it.

Assays:
[1] = biological target: T1, 5-hydroxytryptamine receptor 6 (Homo sapiens, UniProt P50406); experiment: Displacement of [3H]LSD from human cloned 5HT6 receptor expressed in HEK293 cells; format: cell-based
D(4) dopamine receptor = biological target: T2, D(4) dopamine receptor (Homo sapiens, UniProt P21917); experiment: Displacement of [3H]spiperone from human cloned dopamine D4 receptor
T2 sequence (P21917 whole entry): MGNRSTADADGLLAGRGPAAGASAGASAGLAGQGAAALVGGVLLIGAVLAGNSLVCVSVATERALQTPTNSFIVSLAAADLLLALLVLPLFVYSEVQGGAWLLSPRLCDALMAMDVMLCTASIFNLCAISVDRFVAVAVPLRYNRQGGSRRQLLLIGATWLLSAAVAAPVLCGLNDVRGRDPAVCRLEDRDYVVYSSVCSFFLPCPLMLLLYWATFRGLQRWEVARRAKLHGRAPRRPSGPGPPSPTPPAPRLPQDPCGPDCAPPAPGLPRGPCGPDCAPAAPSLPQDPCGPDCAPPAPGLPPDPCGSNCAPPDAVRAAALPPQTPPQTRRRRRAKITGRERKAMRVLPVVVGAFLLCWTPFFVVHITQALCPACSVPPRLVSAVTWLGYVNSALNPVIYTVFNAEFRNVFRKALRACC

[2] = biological target: T3, 5-hydroxytryptamine receptor 2C (Homo sapiens, UniProt P28335); experiment: Displacement of [3H]mesulergine from human cloned 5HT2C receptor
T3 sequence (P28335 whole entry): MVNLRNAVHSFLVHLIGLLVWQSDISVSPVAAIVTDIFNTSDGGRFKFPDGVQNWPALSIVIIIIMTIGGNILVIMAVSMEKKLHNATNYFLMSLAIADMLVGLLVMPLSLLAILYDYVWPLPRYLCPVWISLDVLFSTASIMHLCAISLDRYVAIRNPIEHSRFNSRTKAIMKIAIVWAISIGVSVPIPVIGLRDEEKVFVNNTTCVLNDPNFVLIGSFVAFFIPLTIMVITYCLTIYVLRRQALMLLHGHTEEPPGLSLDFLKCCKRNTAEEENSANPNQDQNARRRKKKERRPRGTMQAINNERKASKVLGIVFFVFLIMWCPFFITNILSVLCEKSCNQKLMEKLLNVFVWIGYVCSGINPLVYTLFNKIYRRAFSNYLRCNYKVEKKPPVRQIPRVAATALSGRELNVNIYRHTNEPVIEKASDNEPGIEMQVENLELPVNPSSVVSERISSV

D(2) dopamine receptor = D(2) dopamine receptor (Homo sapiens, UniProt P14416); experiment: Displacement of [3H]spiperone from human cloned dopamine D2 receptor
[3] = biological target: T4, 5-hydroxytryptamine receptor 1A (Homo sapiens, UniProt P08908); experiment: Displacement of [3H]8-OH-DPAT from human cloned 5HT1A receptor
T4 sequence (P08908 whole entry): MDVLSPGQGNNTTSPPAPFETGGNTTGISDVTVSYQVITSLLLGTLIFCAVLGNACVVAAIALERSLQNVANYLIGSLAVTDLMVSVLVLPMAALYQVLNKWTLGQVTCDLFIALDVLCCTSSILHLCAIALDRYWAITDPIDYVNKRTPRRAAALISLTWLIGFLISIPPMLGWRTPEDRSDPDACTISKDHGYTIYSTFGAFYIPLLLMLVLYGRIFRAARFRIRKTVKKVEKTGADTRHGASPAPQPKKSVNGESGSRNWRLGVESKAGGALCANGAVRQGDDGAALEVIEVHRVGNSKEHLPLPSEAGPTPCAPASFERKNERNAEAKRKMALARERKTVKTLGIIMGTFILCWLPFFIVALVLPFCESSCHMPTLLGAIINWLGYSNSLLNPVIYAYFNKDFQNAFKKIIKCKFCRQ

D(1A) dopamine receptor = D(1A) dopamine receptor (Homo sapiens, UniProt P21728); experiment: Displacement of [3H]SCH-23390 from human cloned dopamine D1 receptor
[4] = biological target: 5-hydroxytryptamine receptor 2A (Homo sapiens, UniProt P28223); experiment: Displacement of [3H]ketanserin from human cloned 5HT2A receptor
D(3) dopamine receptor = D(3) dopamine receptor (Homo sapiens, UniProt P35462); experiment: Displacement of [3H]spiperone from human cloned dopamine D3 receptor
[5] = biological target: 5-hydroxytryptamine receptor 7 (Homo sapiens, UniProt P34969); experiment: Displacement of [3H]LSD from human cloned 5HT7 receptor
[6] = biological target: T1, 5-hydroxytryptamine receptor 6; experiment: Antagonist activity at human cloned 5HT6 receptor expressed in HeLa cells assessed as inhibition of 5-HT-stimulated cAMP accumulation after 20 mins by enzyme-immunoassay; format: functional, cell-based
Method in brief: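 […] and test compounds were added to HBSS (pH 7.4) containing 1 mM MgCl₂, 1 mM CaCl₂ and 1-methyl-3-isobutylxanthine (IBMX) at 100. After 20 min at 37 °C, intracellular cAMP was measured by enzyme immunoassay. Compounds that inhibited 5-HT-stimulated cAMP accumulation were classed as antagonists.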

Sequence of D(2) dopamine receptor (P14416 whole entry): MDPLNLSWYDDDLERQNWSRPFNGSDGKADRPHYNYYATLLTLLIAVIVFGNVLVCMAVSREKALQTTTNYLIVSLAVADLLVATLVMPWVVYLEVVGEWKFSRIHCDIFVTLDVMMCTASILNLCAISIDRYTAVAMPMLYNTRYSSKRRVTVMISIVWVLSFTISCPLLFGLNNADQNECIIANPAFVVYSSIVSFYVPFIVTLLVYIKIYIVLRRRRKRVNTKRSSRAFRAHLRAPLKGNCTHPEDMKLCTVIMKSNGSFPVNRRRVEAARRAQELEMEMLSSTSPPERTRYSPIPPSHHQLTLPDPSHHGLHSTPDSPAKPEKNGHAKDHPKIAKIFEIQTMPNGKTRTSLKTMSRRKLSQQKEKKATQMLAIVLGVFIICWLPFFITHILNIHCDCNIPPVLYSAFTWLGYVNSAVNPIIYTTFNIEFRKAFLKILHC
Sequence of 5-hydroxytryptamine receptor 2A (P28223 whole entry): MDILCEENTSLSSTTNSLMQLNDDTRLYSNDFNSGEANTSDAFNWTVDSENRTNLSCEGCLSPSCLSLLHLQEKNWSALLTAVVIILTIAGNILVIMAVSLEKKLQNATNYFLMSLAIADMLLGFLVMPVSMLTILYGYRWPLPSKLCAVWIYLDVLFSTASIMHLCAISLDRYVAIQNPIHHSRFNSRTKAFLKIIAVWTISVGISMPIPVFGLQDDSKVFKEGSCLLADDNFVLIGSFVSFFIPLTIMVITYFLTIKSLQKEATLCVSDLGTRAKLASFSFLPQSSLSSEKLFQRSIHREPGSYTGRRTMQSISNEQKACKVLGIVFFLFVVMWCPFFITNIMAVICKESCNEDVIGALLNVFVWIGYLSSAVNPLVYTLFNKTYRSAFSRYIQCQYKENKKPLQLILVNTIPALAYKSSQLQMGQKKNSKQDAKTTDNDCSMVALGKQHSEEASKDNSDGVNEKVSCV
Sequence of 5-hydroxytryptamine receptor 7 (P34969 whole entry): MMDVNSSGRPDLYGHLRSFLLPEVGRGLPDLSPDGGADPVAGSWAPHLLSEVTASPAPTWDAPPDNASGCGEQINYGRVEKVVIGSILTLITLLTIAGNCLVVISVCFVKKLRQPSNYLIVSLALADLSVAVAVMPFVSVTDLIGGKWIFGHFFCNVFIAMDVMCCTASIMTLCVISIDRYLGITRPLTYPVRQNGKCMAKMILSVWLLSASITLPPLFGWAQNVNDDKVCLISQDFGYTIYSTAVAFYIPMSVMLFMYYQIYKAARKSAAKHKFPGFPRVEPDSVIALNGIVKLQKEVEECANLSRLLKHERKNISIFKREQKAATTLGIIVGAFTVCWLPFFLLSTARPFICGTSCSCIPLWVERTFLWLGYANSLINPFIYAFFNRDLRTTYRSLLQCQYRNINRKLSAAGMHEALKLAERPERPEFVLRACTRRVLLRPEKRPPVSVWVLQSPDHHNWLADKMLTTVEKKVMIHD
T1 sequence (P50406 whole entry): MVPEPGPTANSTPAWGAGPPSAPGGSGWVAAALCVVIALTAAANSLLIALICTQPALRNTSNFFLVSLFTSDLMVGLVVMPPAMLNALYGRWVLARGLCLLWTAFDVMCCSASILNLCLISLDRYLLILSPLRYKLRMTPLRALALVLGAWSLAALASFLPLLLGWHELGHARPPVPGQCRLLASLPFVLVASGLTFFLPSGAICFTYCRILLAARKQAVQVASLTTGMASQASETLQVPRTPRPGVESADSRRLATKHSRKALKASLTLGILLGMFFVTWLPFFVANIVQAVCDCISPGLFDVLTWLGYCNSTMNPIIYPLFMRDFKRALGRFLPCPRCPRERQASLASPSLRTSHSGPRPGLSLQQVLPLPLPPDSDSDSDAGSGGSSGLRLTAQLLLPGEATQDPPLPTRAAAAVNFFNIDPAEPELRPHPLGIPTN
Sequence of D(1A) dopamine receptor (P21728 whole entry): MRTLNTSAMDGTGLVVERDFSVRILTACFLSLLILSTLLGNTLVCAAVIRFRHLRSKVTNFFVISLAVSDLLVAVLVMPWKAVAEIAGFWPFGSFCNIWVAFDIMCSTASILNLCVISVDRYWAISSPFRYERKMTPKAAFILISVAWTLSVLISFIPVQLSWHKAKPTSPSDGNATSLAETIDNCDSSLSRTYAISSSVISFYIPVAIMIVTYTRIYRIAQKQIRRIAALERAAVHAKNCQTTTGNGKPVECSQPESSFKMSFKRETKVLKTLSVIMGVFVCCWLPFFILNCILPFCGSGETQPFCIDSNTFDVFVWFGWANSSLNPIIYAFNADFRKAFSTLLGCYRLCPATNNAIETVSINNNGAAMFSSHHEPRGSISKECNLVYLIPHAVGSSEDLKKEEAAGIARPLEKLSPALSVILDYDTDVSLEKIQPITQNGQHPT
Sequence of D(3) dopamine receptor (P35462 whole entry): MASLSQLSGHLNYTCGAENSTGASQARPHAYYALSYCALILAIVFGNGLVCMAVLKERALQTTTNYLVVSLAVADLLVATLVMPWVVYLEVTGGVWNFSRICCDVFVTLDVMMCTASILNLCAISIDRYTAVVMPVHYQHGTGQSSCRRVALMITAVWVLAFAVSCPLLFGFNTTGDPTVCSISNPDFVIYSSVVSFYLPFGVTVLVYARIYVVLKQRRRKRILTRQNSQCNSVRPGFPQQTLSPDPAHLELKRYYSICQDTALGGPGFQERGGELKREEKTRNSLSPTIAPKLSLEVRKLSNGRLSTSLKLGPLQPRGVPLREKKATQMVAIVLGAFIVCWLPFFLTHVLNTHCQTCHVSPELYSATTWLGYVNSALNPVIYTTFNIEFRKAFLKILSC

SMILES: CN(C)c1cc(Cl)c2c(c1)NC(=O)C(C)(c1ccccc1)C2=O (stereo not drawn)
Ki [1]: 0.715 µM

SMILES: CC1(c2ccc(Cl)cc2)C(=O)Nc2cc(Cl)cc(Cl)c2C1=O (stereo not drawn)
Ki [1]: 0.877 µM

SMILES: CN(C)c1ccc(C2(C)C(=O)Nc3cc(Cl)cc(Cl)c3C2=O)cc1 (stereo not drawn)
Ki [1]: 0.346 µM

SMILES: CC1(c2ccc(I)cc2)C(=O)Nc2cc(Cl)cc(Cl)c2C1=O (stereo not drawn)
Ki [1]: 0.952 µM

SMILES: COc1ccc(C2(C)C(=O)Nc3cc(Cl)cc(Cl)c3C2=O)cc1[N+](=O)[O-] (stereo not drawn)
Ki [1]: > 1 µM

SMILES: CC1(c2ccccc2)C(=O)Nc2cc(Cl)c(Cl)cc2C1=O (stereo not drawn)
Ki [1]: > 1 µM

SMILES: CC1(c2ccccc2)C(=O)Nc2c(Br)cc(Br)cc2C1=O (stereo not drawn)
Ki [1]: > 1 µM

SMILES: CC1(c2ccc(O)c([N+](=O)[O-])c2)C(=O)Nc2cc(Cl)cc(Cl)c2C1=O (stereo not drawn)
Ki [1]: > 1 µM

SMILES: COc1ccc([C@@]2(C)C(=O)Nc3cc(Cl)cc(Cl)c3C2=O)cc1
Ki [1]: 0.893 µM

SMILES: CC1(c2ccccc2)C(=O)Nc2ccccc2C1=O (stereo not drawn)
Ki [1]: > 1 µM

SMILES: CC1(c2ccc(OCc3ccccc3)c(Br)c2)C(=O)Nc2cc(Cl)cc(Cl)c2C1=O (stereo not drawn)
Ki [1]: > 1 µM

SMILES: CC1(c2ccccc2)C(=O)Nc2cc(Cl)ccc2C1=O (stereo not drawn)
Ki [1]: > 1 µM

SMILES: COc1cc(Cl)c2c(c1)NC(=O)C(C)(c1ccccc1)C2=O (stereo not drawn)
Ki [1]: 0.345 µM

SMILES: CC1(c2ccc(Br)cc2)C(=O)Nc2cc(Cl)cc(Cl)c2C1=O (stereo not drawn)
Ki [1]: 0.304 µM

SMILES: CC1(c2ccc([N+](=O)[O-])cc2)C(=O)Nc2cc(Cl)cc(Cl)c2C1=O (stereo not drawn)
Ki [1]: > 1 µM

SMILES: COc1cc2c(c(OC)c1)C(=O)C(C)(c1ccccc1)C(=O)N2 (stereo not drawn)
Ki [1]: 0.728 µM

SMILES: COc1ccc(NS(=O)(=O)c2sc3ccc(Cl)cc3c2C)cc1N1CCNCC1
Ki (D(4) dopamine receptor): 0.13 µM | Ki [2]: 0.53 µM | Ki (D(2) dopamine receptor): 0.46 µM | Ki (D(1A) dopamine receptor): 0.12 µM | Ki [4]: 1.74 µM

SMILES: CNc1cc(NS(=O)(=O)c2ccc(N)cc2)cc(NC)n1
Ki [1]: 0.512 µM

Continued by falling Ki [1], values first:

Ki [1]: 0.293 µM
SMILES: COc1ccc([C@]2(C)C(=O)Nc3cc(Cl)cc(Cl)c3C2=O)cc1

Ki [1]: 0.257 µM
SMILES: CNc1ccc(C2(C)C(=O)Nc3cc(Cl)cc(Cl)c3C2=O)cc1 (stereo not drawn)

Ki [1]: 0.197 µM
SMILES: CC1(c2ccccc2)C(=O)Nc2cc(Br)cc(Br)c2C1=O (stereo not drawn)

Ki [1]: 0.156 µM
SMILES: CC1(c2ccc(N)cc2)C(=O)Nc2cc(Cl)cc(Cl)c2C1=O (stereo not drawn)

Ki [1]: 0.147 µM
SMILES: COc1ccc(C2(C)C(=O)Nc3cc(Cl)cc(Cl)c3C2=O)cc1 (stereo not drawn)

Ki (D(4) dopamine receptor): > 10 µM | Ki [2]: > 10 µM | Ki (D(2) dopamine receptor): > 10 µM | Ki [3]: 0.17 µM | Ki (D(1A) dopamine receptor): 0.12 µM | Ki [4]: 0.72 µM | Ki (D(3) dopamine receptor): > 10 µM | Ki [5]: 0.6 µM | Ki [1]: 0.0824 µM
SMILES: CC1(c2cccc(OCc3ccccc3)c2)C(=O)Nc2cc(Cl)cc(Cl)c2C1=O (stereo not drawn)

Ki [1]: 0.0775 µM
SMILES: CC1(c2ccc(O)c(Br)c2)C(=O)Nc2cc(Cl)cc(Cl)c2C1=O (stereo not drawn)

Ki [1]: 0.0732 µM
SMILES: COc1cc(Br)c2c(c1)NC(=O)C(C)(c1ccccc1)C2=O (stereo not drawn)

Ki (D(4) dopamine receptor): > 10 µM | Ki [2]: > 10 µM | Ki (D(2) dopamine receptor): > 10 µM | Ki [3]: > 10 µM | Ki (D(1A) dopamine receptor): > 10 µM | Ki [4]: > 10 µM | Ki (D(3) dopamine receptor): > 10 µM | Ki [5]: > 10 µM | Ki [1]: 0.0547 µM
SMILES: CC1(c2ccccc2)C(=O)Nc2cc(Cl)cc(Cl)c2C1=O (racemic)

Ki (D(4) dopamine receptor): > 10 µM | Ki [2]: > 10 µM | Ki (D(2) dopamine receptor): > 10 µM | Ki [3]: > 10 µM | Ki (D(1A) dopamine receptor): 1.81 µM | Ki [4]: > 10 µM | Ki (D(3) dopamine receptor): > 10 µM | Ki [5]: > 10 µM | Ki [1]: 0.0301 µM
SMILES: CC1(c2cccc(O)c2)C(=O)Nc2cc(Cl)cc(Cl)c2C1=O (stereo not drawn)

Ki [1]: 0.0283 µM
SMILES: CCNc1ccc(C2(C)C(=O)Nc3cc(Cl)cc(Cl)c3C2=O)cc1 (stereo not drawn)

Ki (D(4) dopamine receptor): > 10 µM | Ki [2]: > 10 µM | Ki (D(2) dopamine receptor): > 10 µM | Ki [3]: > 10 µM | Ki (D(1A) dopamine receptor): > 10 µM | IC50 [6]: 0.615 µM | Ki [4]: > 10 µM | Ki (D(3) dopamine receptor): > 10 µM | Ki [5]: > 10 µM | Ki [1]: 0.0123 µM
SMILES: CC1(c2ccc(O)cc2)C(=O)Nc2cc(Cl)cc(Cl)c2C1=O (stereo not drawn)

Ki [1]: 0.0092 µM
SMILES: CCN(CC)c1ccc(C2(C)C(=O)Nc3cc(Cl)cc(Cl)c3C2=O)cc1 (stereo not drawn)
